ChEMBL document CHEMBL1681784, “Development of sulfonamide AKT PH domain inhibitors” (Bioorg Med Chem, 2011)
Calls of active or inactive are those of the source. The rule behind the calls is not given here.

tested on: BXPC-3; assay: Cytotoxicity against human BxPC3 cells by MTT assay; assay type: functional, cell-based

CCCCCCCCCC(=O)Nc1ccc(S(=O)(=O)Nc2nnc(C(=O)OCC)s2)cc1 and CCCCCCCCCC(=O)Nc1ccc(S(=O)(=O)Nc2nnc(CC(=O)OCC)s2)cc1 are within 1.5-fold of each other in IC50: 117 µM for the first, 170 µM for the second.

Nc1ccc(S(=O)(=O)Nc2nncs2)cc1 and CC(=O)Nc1ccc(S(=O)(=O)Nc2nncs2)cc1 cannot be ordered by IC50: over 300 µM for the first, over 300 µM for the second.

CCCCCCCCCCCCc1ccccc1S(=O)(=O)Nc1nncs1 and CCCCCCCCCCCCc1cccc(S(=O)(=O)Nc2nncs2)c1 are within 1.5-fold of each other in IC50: 74 µM for the first, 71 µM for the second.

CCCCCCCCCCCCc1ccc(S(=O)(=O)Nc2ccccc2)cc1 and CCCCCCCCCCCCc1ccc(S(=O)(=O)Nc2nnc(C)s2)cc1 are within 1.5-fold of each other in IC50: 38 µM for the first, 51 µM for the second.

Nc1ccc(S(=O)(=O)Nc2nnc(CC(=O)O)s2)cc1 and Nc1ccc(S(=O)(=O)Nc2nnc(CO)s2)cc1 cannot be ordered by IC50: over 300 µM for the first, over 300 µM for the second.

CCCCCCCCCC(=O)Nc1ccc(S(=O)(=O)Nc2nnc(C)s2)cc1 and CCCCCCCCCC(=O)Nc1ccc(S(=O)(=O)Nc2nnc(CC)s2)cc1 are within 1.5-fold of each other in IC50: 149 µM for the first, 146 µM for the second.

O=S(=O)(Nc1nncs1)c1ccc(-c2ccccc2)cc1 and O=S(=O)(Nc1nnc(CO)s1)c1ccc(-c2ccccc2)cc1 cannot be ordered by IC50: over 300 µM for the first, over 300 µM for the second.

CCc1nnc(NS(=O)(=O)c2ccc(NC(C)=O)cc2)s1 and CC(=O)Nc1ccc(S(=O)(=O)Nc2nnc(CO)s2)cc1 cannot be ordered by IC50: over 300 µM for the first, over 300 µM for the second.

Going from CCCCCCCCCCCCc1ccc(S(=O)(=O)Nc2nnc(CC(=O)O)s2)cc1 to CCCCCCCCCC(=O)Nc1ccc(S(=O)(=O)Nc2nnc(CC(=O)O)s2)cc1, the IC50 rises from 117 µM to over 300 µM. The first is the more potent here.

CC(C)(C)c1nnc(NS(=O)(=O)c2ccc(N)cc2)s1 [GLYBUTHIAZOL] and Cc1nnc(NS(=O)(=O)c2ccc(N)cc2)s1 [SULFAMETHIZOLE] cannot be ordered by IC50: over 300 µM for the first, over 300 µM for the second.

Compared with CCCCCCCCCC(=O)Nc1ccc(S(=O)(=O)Nc2nnc(CO)s2)cc1, CCCCCCCCCC(=O)Nc1ccc(S(=O)(=O)Nc2nnc(S(N)(=O)=O)s2)cc1 is higher in IC50: 189 µM for the first, over 300 µM for the second.

First: CCCCCCc1ccc(S(=O)(=O)Nc2nncs2)cc1
Second: CCCCc1ccc(S(=O)(=O)Nc2nncs2)cc1
The IC50 of the first is lower: 266 µM for the first, over 300 µM for the second. The first is the more potent here.

CC(=O)Nc1ccc(S(=O)(=O)Nc2nnc(S(N)(=O)=O)s2)cc1 and CC(=O)Nc1ccc(S(=O)(=O)Nc2nnc(C)s2)cc1 cannot be ordered by IC50: over 300 µM for the first, over 300 µM for the second.

CC(=O)Nc1ccc(S(=O)(=O)Nc2nnc(C(C)(C)C)s2)cc1 and CC(=O)Nc1ccc(S(=O)(=O)Nc2nnc(CC(=O)O)s2)cc1 cannot be ordered by IC50: over 300 µM for the first, over 300 µM for the second.

Going from COCCOCCOCC(=O)Nc1ccc(S(=O)(=O)Nc2nncs2)cc1 to CCCCCCCCCC(=O)Nc1ccc(S(=O)(=O)Nc2nncs2)cc1, the IC50 falls from over 300 µM to 180 µM. The second is the more potent here.

CCc1nnc(NS(=O)(=O)c2ccc(N)cc2)s1 [SULFAETHIDOLE] and Nc1ccc(S(=O)(=O)Nc2nnc(S(N)(=O)=O)s2)cc1 cannot be ordered by IC50: over 300 µM for the first, over 300 µM for the second.

First: CCOC(=O)c1nnc(NS(=O)(=O)c2ccc(NC(C)=O)cc2)s1
Second: CCOC(=O)Cc1nnc(NS(=O)(=O)c2ccc(NC(C)=O)cc2)s1
The IC50 of the first is higher: over 300 µM for the first, 176 µM for the second. The second is the more potent here.

CCCCCCCCCC(=O)Nc1ccc(S(=O)(=O)Nc2nnc(C(C)(C)C)s2)cc1 gave an IC50 of over 300 µM.

tested on: BXPC-3; assay: Inhibition of AKT phosphorylation at serine 473 residue in human BxPC3 cells at 10 uM after 4 hrs by ELISA; assay type: cell-based
Method in brief: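 BxPC3 cells kept in DMEM with 10% heat-inactivated FBS and 4.5 g/L glucose under 5% CO2, mycoplasma-free. Compound made fresh as a 10 mM DMSO stock and dosed at 10 μM final into the medium for 4 h. Equal amounts of lysate run on an MSD pSer473-AKT/total AKT plate; read-out is the pAKT/AKT ratio.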

For CCCCCCCCCCCCc1ccccc1S(=O)(=O)Nc1nncs1, the inhibition was “inactive”.
With CCCCCCCCCCCCc1ccc(S(=O)(=O)Nc2ccccc2)cc1 the inhibition was “inactive”.
In the case of CCCCCCCCCCCCc1cccc(S(=O)(=O)Nc2nncs2)c1, the inhibition is reported as “inactive”.
